In the library only some 1.8% were active in any assay of this set; here they are far more common.
ABHD4 inh: inhibits mouse alpha/beta hydrolase domain 4. inhibition, % at 8.92 µM. 370,000 tested, 0.54% active. purified mABHD4, FP-Rh probe fluorescence polarization;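 active means inhibition exceeding the mean over every tested compound plus 3 SD, cut at about 30% in these data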;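 further: 0% = plate median of compound wells and 100% = S159A mutant with DMSO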
Target sequence (Q8VD66 whole entry, looked up, the tested form may be a part): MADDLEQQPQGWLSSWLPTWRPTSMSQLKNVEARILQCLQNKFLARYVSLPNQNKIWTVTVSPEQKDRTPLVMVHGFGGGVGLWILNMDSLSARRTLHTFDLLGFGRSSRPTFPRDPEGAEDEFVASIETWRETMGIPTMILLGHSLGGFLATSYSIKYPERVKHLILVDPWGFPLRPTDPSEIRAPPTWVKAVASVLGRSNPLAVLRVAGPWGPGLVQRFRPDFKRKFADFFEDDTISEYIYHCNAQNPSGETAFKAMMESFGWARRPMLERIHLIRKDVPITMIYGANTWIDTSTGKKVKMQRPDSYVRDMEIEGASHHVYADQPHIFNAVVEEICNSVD
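Material: mouse ABHD4 enzyme, wild type; Benchmarks: S159A mutant high control, sample median low control; Buffer or medium: HEPES pH 7.0, NaCl, Pluronic buffer; Signal: fluorescence polarization; Read-out: percent inhibition of probe binding, normalized to plate controls; Timing: pre-incubation 45 min, probe exposure 60 min, at 25 °C; Dosing: 8.92 µM, single dose.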
ARNT-TACC3 inh: ARNT/TACC3 interaction disruption; Q9Y6A5; AlphaScreen His-ARNT PAS-B/GST-TACC3 binding, luminescence; TACC3 fragment carries E629A point mutation; inhibition, % at 9.99 µM; 390,000 tested, 0.66% active; AID 623870;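 active means mean inhibition of replicates at least 50% and at least half of replicates each reaching 50%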;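 further: 0% = complete ARNT plus TACC3 wells and 100% = ARNT alone without TACC3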
SIAE primary: human SIAE inhibition, primary screen; inhibition, % at 9.66 µM; SIAE FP-Rh probe binding, fluorescence polarization; Q9HAT2; 370,000 tested, 0.69% active;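 active means inhibition above a cutoff: mean of compounds within the control limits plus 3 SD of those, cut at about 17% in these data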;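 further: 0% = plate median of compound wells and 100% = probe without SIAE protein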
TCR CD3 inh: inhibitors of human TCR-CD3 interaction | TAMRA-labeled TCR probe fluorescence, biochemical | inhibition, % at 9.4 µM | 360,000 tested, 0.37% active; in the data active means inhibition above about 19%;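 further: recombinant mutant TCR 2C K166C tagged with TAMRA read by polarization; 0% = receptor in buffer alone and 100% = receptor with positive control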
HTRA1 inh: blocks human HTRA1 serine peptidase; recombinant HTRA1, FP-rhodamine activity-based probe, fluorescence polarization; inhibition, % at 5.96 µM; 340,000 tested, 0.5% active; in the data active means inhibition above about 36%;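 further: 0% = enzyme with DMSO and 100% = wells lacking enzyme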
Active calls of the source: *; x = not tested or not shown.

SMILES	ABHD4 inh	ARNT-TACC3 inh	SIAE primary	TCR CD3 inh	HTRA1 inh
COc1ccccc1NS(=O)(=O)c1ccc(C)c(C(N)=O)c1	9.3	-1.2	-3.4	2.2	5.9
COc1cc(/C=N/NC(=O)Cc2ccccc2)cc([N+](=O)[O-])c1O	2.5	3.8	10.1	-2.6	0.3
COc1cc(N=Cc2c(CO)cnc(C)c2O)cc(OC)c1OC	2.9	-1.3	7.3	-4.8	-2.0
C[C@@H]1CN([C@H](C)CO)C(=O)c2cc(NC(=O)Cc3ccccc3)ccc2O[C@@H](C)CCCCO[C@H]1CN(C)S(=O)(=O)c1cn(C)cn1	x	-12.9	x	x	x
O=C1CSC(=S)N1/N=C/c1ccc(O)c(O)c1O	x	97.7*	x	x	28.0
CC1(C)C=C2C(=NN(c3ccccc3)C(N)=C2C#N)CO1	11.3	46.0*	5.5	-1.1	16.8
O=C(NCCc1ccc(F)cc1)c1cc2ccccn2n1	-2.6	x	2.4	x	x
Cc1[nH]c2ccccc2c1/C=N\NC(=O)c1ccccc1Cl	1.2	x	3.3	7.5	12.3
Cc1ccc(NC(=O)COC(=O)c2ccccc2Cl)cc1S(=O)(=O)N(C)C	-4.1	3.0	2.6	0.3	-4.7
Cc1ccc(S(=O)(=O)N[C@@H]2CC[C@H](CCn3cc(-c4cccnc4)nn3)O[C@H]2CO)cc1	x	-1.6	x	x	x
Cc1cccc(C(=O)N/N=C/c2ccccn2)c1	2.0	54.0*	-2.7	-10.3	5.6
C[C@@H]1CN([C@@H](C)CO)C(=O)CCCn2cc(nn2)CO[C@@H]1CN(C)C(=O)Nc1ccc(F)cc1	x	0.3	x	x	x
CCOC(=O)c1c(C)oc2c1c(C=NCC1CCCO1)c(O)c1ccccc12 (stereo unspecified)	20.9	25.7	7.7	-7.0	7.8
COc1ccc(/C=N/NC(=O)c2ccc(NC(=O)c3cccc([N+](=O)[O-])c3)cc2)c(C(=O)O)c1OC	-7.5	15.5	-7.5	2.0	-9.5
COc1cccc(CN(C(=O)Cc2c[nH]c3ccccc23)C(C(=O)NC2CCCCC2)c2ccc(C)o2)c1 (stereo unspecified)	-6.4	3.8	18.0*	-1.2	-32.8
COc1ccc(C#Cc2ccc3c(c2)O[C@@H](CN(C)C(=O)CN2CCOCC2)[C@@H](C)CN([C@@H](C)CO)S3(=O)=O)cc1	x	7.0	x	x	x
O=C(N/N=C/c1ccccn1)c1cc([N+](=O)[O-])cc([N+](=O)[O-])c1	17.9	60.5*	1.7	-5.2	2.8
Cc1ccc2nc(Cl)c(/C=N/Nc3nc(C)cc(C)n3)c(=O)n2c1	4.1	46.4*	-3.0	3.3	8.8
COCc1cc(=O)[nH]c(Nc2nc3ccccc3o2)n1	5.8	59.9*	0.9	8.3	8.2
COCC(=O)N(C)C[C@@H]1Oc2ncc(C#C[C@@H](C)O)cc2C(=O)N([C@H](C)CO)C[C@H]1C	x	-8.0	x	x	x
CCOC(=O)c1ccc(CC(=O)c2ccc(O)cc2O)o1	0.0	-8.8	-3.3	-2.0	-4.5
Nc1[nH]n(-c2ccccc2)c(=O)c1N=Nc1ccc(F)cc1	27.0	x	11.4	x	x
Nc1nc(CN2CCCCCC2)nc(Nc2ccc(F)cc2)n1	2.2	47.6*	-0.1	0.2	-4.9
O=C(Nc1nc(-c2ccccn2)cs1)c1cc2ccccc2o1	-4.1	65.8*	-1.8	-4.3	1.8
S=C(Nc1ccc2nc(-c3ccccn3)c(-c3ccccn3)nc2c1)N1CCCCC1	x	70.2*	x	x	5.5
SMILES	ABHD4 inh	ARNT-TACC3 inh	SIAE primary	TCR CD3 inh	HTRA1 inh
O=C(N/N=C/c1ccccn1)c1cccc(S(=O)(=O)Nc2ccccc2Cl)c1	-10.3	65.1*	4.2	-1.4	5.4
CCCNC(=S)Nc1ccc2nc(-c3ccccn3)c(-c3ccccn3)nc2c1	6.6	56.6*	8.8	0.1	-3.5
C[C@@H]1CN([C@H](C)CO)C(=O)Cc2cc(NC(=O)C3CCCCC3)ccc2O[C@@H]1CN(C)Cc1ccc(C(=O)O)cc1	x	6.7	x	x	x
O=C(N[C@@H]1C=C[C@@H](CC(=O)N2CCc3ccccc3C2)O[C@H]1CO)C1CC1	x	3.1	x	x	x
Cc1n[nH]c(=S)n(NC(=O)CC(=O)Nn2c(=S)[nH]nc(C)c2=O)c1=O	0.9	67.4*	-5.0	-6.9	-4.1
C[C@H](CO)N1C[C@H](C)[C@@H](CN(C)C(=O)Nc2ccccc2)OCCCC[C@H](C)Oc2ccc(NC(=O)Cc3ccccc3)cc2C1=O	x	-9.2	x	x	x
O=C(/C=C/c1ccco1)Nc1nc(-c2ccccn2)cs1	1.2	65.0*	0.0	0.3	10.6
Cc1cc(NC(=O)CSc2nnc(-c3ccco3)o2)no1	1.1	59.0*	6.9	0.6	-2.7
COc1ccccc1Nc1nc(N)nc(CN2CCCCCC2)n1	0.9	88.6*	-4.8	3.2	-6.9
O=C(Nc1ccc2c(c1)OCO2)c1cc2ncc(Br)cn2n1	-0.8	-3.6	68.4*	7.9	14.3
Cc1cccc(/C=N/NC(=O)c2ccncc2)n1	-1.2	62.6*	0.7	-5.0	-0.2
CC(=O)NC[C@H]1[C@@H](c2ccc(-c3cccc(F)c3)cc2)[C@@H](CO)N1C(C)=O	x	-7.5	x	x	x
O=C(Nc1ccc2c(c1)OCO2)N[C@@H]1CC[C@@H](CCNC(=O)C2CCC2)O[C@H]1CO	x	2.8	x	x	x
C[C@H]1CN([C@@H](C)CO)S(=O)(=O)c2ccc(C#CC(C)(C)O)cc2O[C@@H]1CN(C)Cc1ccncc1	x	-6.5	x	x	x
O=S(=O)(Nc1cc2nc3ccccc3nc2n1Cc1ccccc1)c1ccc(Cl)cc1	8.1	x	30.1*	-5.0	29.4
O=c1[nH][nH]c2c(N=Cc3ccccc3O)ccc(F)c12	x	69.0*	x	x	46.6*
CCOC(=O)C1CCCN(Cc2nc(N)nc(Nc3ccc(OC)cc3)n2)C1 (stereo unspecified)	0.3	31.2*	6.5	-2.3	3.6
CCN(CC)c1ccc(C2Nc3cccc4cccc(c34)N2)c(O)c1	22.8	-0.8	9.6	-3.9	18.4
c1ccc(-c2nc3ccccc3[nH]2)cc1	-0.4	-2.0	-5.2	4.5	-2.0
O=[N+]([O-])c1ccc(O)c(C=Nc2cccc3ccccc23)c1	1.5	17.2	6.3	-1.9	7.3
CC(=O)N(C)C[C@@H]1Oc2ncc(-c3ccc(C)cc3)cc2C(=O)N([C@@H](C)CO)C[C@@H]1C	x	1.7	x	x	x
O=C1CSC(=S)N1N=Cc1ccc(Cl)s1	15.4	61.2*	-43.5	-22.2	11.6
CC(C)N1CC2(CC(c3ccccc3F)=NO2)CN1C(=O)c1ccc(C(C)(C)C)cc1 (stereo unspecified)	6.5	x	-2.2	-9.0	-24.6
COc1ccc(S(=O)(=O)N(C)C[C@@H]2Oc3c(NC(=O)C4CCCCC4)cccc3C(=O)N([C@H](C)CO)C[C@@H]2C)cc1	x	-0.5	x	x	x
O=C(Nc1nc2ccccc2s1)C1CCCO1 (stereo unspecified)	-0.8	-1.0	6.4	2.7	1.6
C[C@H]1CCCCO[C@@H](CN(C)Cc2ccccc2)[C@@H](C)CN([C@@H](C)CO)C(=O)c2cc(NC(=O)Nc3ccc(C(F)(F)F)cc3)ccc2O1	x	-1.1	x	x	x
O=C1NC(=O)/C(=C/c2cccc3ccccc23)S1	-26.2	22.9	-24.7	6.9	-26.4
